Data reported in ChEMBL document CHEMBL3351249, “Potent cholesteryl ester transfer protein inhibitors of reduced lipophilicity: 1,1'-spiro-substituted hexahydrofuroquinoline derivatives” (J Med Chem, 2014).
pIC50: −log10 of the molar value.

What was measured:
[1] = system: Mus musculus; experiment: Increase in HDL-cholesterol in hemizygous human CETP transgenic mouse at 10 mg/kg, po dosed for 5 consecutive days; type: functional
In short: (§1)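 Male hemizygous hCETP or hCETP/hApoB100 transgenic mice, 26−30 weeks, chow-fed. Compound suspended in 0.5% aqueous hydroxyethylcellulose, oral gavage each morning for 5 or 14 days. EDTA blood taken 7 h post-dose (fed for 5-day, after 4 h fast for 14-day) from vena facialis under isoflurane. HDL/LDL cholesterol measured on Cobas Integra 400 Plus. Mean ± SEM, one-way ANOVA with Bonferroni.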

[2] = system: Mus musculus; experiment: Increase in HDL-cholesterol in hemizygous human CETP transgenic mouse at 1 mg/kg, po dosed for 5 consecutive days; type: functional; in short: as §1
[3] = system: Mus musculus; experiment: Increase in HDL-cholesterol in hemizygous human CETP transgenic mouse at 3 mg/kg, po dosed for 5 consecutive days; type: functional; in short: as §1
[4] = system: Plasma; experiment: Plasma concentration in hemizygous human CETP transgenic mouse at 10 mg/kg, po dosed for 5 consecutive days measured on day 5 and day 7 post dose; type: ADME, organism-based; design: dose 10 mg/kg, route oral; details: in vivo
[5] = system: Plasma; experiment: Plasma concentration in hemizygous human CETP transgenic mouse at 1 mg/kg, po dosed for 5 consecutive days measured on day 5 and day 7 post dose; type: ADME, organism-based; design: dose 1 mg/kg, route oral; details: in vivo
[6] = system: Plasma; experiment: Plasma concentration in hemizygous human CETP transgenic mouse at 3 mg/kg, po dosed for 5 consecutive days measured on day 5 and day 7 post dose; type: ADME, organism-based; design: dose 3 mg/kg, route oral; details: in vivo
[7] = system: Mus musculus; experiment: Increase in HDL-cholesterol in human CETP/human ApoB-100 transgenic mouse at 1 mg/kg, po dosed for 14 consecutive days; type: functional; in short: as §1
[8] = system: Mus musculus; experiment: Increase in HDL-cholesterol in human CETP/human ApoB-100 transgenic mouse at 3 mg/kg, po dosed for 14 consecutive days; type: functional; in short: as §1
[9] = system: Mus musculus; experiment: Increase in HDL-cholesterol in human CETP/human ApoB-100 transgenic mouse at 10 mg/kg, po dosed for 14 consecutive days; type: functional; in short: as §1
[10] = system: Mus musculus; experiment: Reduction in plasma LDL-cholesterol in human CETP/human ApoB-100 transgenic mouse at 1 mg/kg, po dosed for 14 consecutive days; type: functional; in short: as §1
[11] = system: Mus musculus; experiment: Reduction in plasma LDL-cholesterol in human CETP/human ApoB-100 transgenic mouse at 3 mg/kg, po dosed for 14 consecutive days; type: functional
In short: (§2)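 Hemizygous male human CETP/human apoB100 transgenic mice (B6.SJL-Tg(APOA-CETP)1Dsg Tg(APOB)1102Sgy N10), aged 26–30 weeks and chow-fed, received oral gavage each morning for 14 consecutive days. Compound was suspended in 0.5% aqueous hydroxyethylcellulose. EDTA blood was taken from the facial vein under isoflurane 7 h post-dose after a 4 h fast. Plasma LDL-cholesterol fraction was measured on an automated analyzer. Data are mean ± SEM.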

[12] = system: Mus musculus; experiment: Reduction in plasma LDL-cholesterol in human CETP/human ApoB-100 transgenic mouse at 10 mg/kg, po dosed for 14 consecutive days; type: functional; in short: as §2
[13] = system: Plasma; experiment: Drug concentration in plasma of hemizygous human CETP transgenic mouse at 3 mg/kg, po dosed for 5 consecutive days measured on day 3 after cessation of drug treatment; type: ADME, organism-based; design: dose 3 mg/kg, route oral; details: in vivo
In short: (§3)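 Male hCETP transgenic mice given oral doses for 5 days in 0.5% hydroxyethylcellulose. Tissues and plasma collected at day 3 and day 21 after the last dose. Fat diluted 6:1 with acetonitrile and homogenized. Analysis by LC/MS/MS on a C18 column with QCs at 4.0−1000 nM, accepted within 30% of target.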

[14] = system: Muscle tissue; experiment: Drug concentration in muscle of hemizygous human CETP transgenic mouse at 3 mg/kg, po dosed for 5 consecutive days measured on day 3 after cessation of drug treatment; type: ADME, organism-based; design: dose 3 mg/kg, route oral; details: in vivo; in short: as §3
[15] = system: Liver; experiment: Drug concentration in liver of hemizygous human CETP transgenic mouse at 3 mg/kg, po dosed for 5 consecutive days measured on day 3 after cessation of drug treatment; type: ADME, organism-based; design: dose 3 mg/kg, route oral; details: in vivo; in short: as §3
[16] = system: Kidney; experiment: Drug concentration in kidney of hemizygous human CETP transgenic mouse at 3 mg/kg, po dosed for 5 consecutive days measured on day 3 after cessation of drug treatment; type: ADME, organism-based; design: dose 3 mg/kg, route oral; details: in vivo; in short: as §3
[17] = Drug concentration in testes of hemizygous human CETP transgenic mouse at 3 mg/kg, po dosed for 5 consecutive days measured on day 3 after cessation of drug treatment; type: ADME, organism-based, Testis; design: dose 3 mg/kg, route oral; details: in vivo; in short: as §3
[18] = Drug concentration in adipose fat tissue of hemizygous human CETP transgenic mouse at 3 mg/kg, po dosed for 5 consecutive days measured on day 3 after cessation of drug treatment; type: ADME, organism-based; design: dose 3 mg/kg, route oral; details: in vivo; in short: as §3
[19] = Drug concentration in plasma of hemizygous human CETP transgenic mouse at 3 mg/kg, po dosed for 5 consecutive days measured on day 21 after cessation of drug treatment; type: ADME, organism-based; design: dose 3 mg/kg, route oral; in short: as §3
[20] = Drug concentration in muscle of hemizygous human CETP transgenic mouse at 3 mg/kg, po dosed for 5 consecutive days measured on day 21 after cessation of drug treatment; type: ADME, organism-based, Muscle tissue; design: dose 3 mg/kg, route oral; details: read-out: Drug uptake; in short: as §3
[21] = Drug concentration in liver of hemizygous human CETP transgenic mouse at 3 mg/kg, po dosed for 5 consecutive days measured on day 21 after cessation of drug treatment; type: ADME, organism-based; design: dose 3 mg/kg, route oral; details: read-out: Drug uptake; in short: as §3
[22] = Drug concentration in kidney of hemizygous human CETP transgenic mouse at 3 mg/kg, po dosed for 5 consecutive days measured on day 21 after cessation of drug treatment; type: ADME, organism-based; design: dose 3 mg/kg, route oral; details: read-out: Drug uptake; in short: as §3
[23] = Drug concentration in testes of hemizygous human CETP transgenic mouse at 3 mg/kg, po dosed for 5 consecutive days measured on day 21 after cessation of drug treatment; type: ADME, organism-based, Testis; design: dose 3 mg/kg, route oral; details: male, read-out: Drug uptake; in short: as §3
[24] = Drug concentration in adipose fat tissue of hemizygous human CETP transgenic mouse at 3 mg/kg, po dosed for 5 consecutive days measured on day 21 after cessation of drug treatment; type: ADME, organism-based; design: dose 3 mg/kg, route oral; details: read-out: Drug uptake; in short: as §3
[25] = system: NCI-H295R; experiment: Effect on aldosterone secretion in human NCI-H295R cells up to 10 uM; type: ADME, cell-based
[26] = system: Cynomolgus monkey; experiment: Effect on blood pressure in cynomolgus monkey up to 100 mg/kg by telemetry; type: ADME, organism-based, Macaca fascicularis; design: dose 100 mg/kg; details: in vivo
In short: (§4)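 Acute telemetry study in conscious cynomolgus monkeys at doses up to 100 mg/kg. Blood pressure, left ventricular pressure, contractility, heart rate and ECG (PR, QRS, QT) recorded. Exposure followed as Cmax and MRT.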

[27] = system: Cynomolgus monkey; experiment: Effect on left ventricular pressure in cynomolgus monkey up to 100 mg/kg by telemetry; type: ADME, organism-based, Macaca fascicularis, Heart left ventricle; design: dose 100 mg/kg; details: in vivo; in short: as §4
[28] = system: Cynomolgus monkey; experiment: Effect on myocardial contractility in cynomolgus monkey up to 100 mg/kg by telemetry; type: ADME, organism-based, Macaca fascicularis, Myocardium; design: dose 100 mg/kg; details: in vivo; in short: as §4
[29] = system: Cynomolgus monkey; experiment: Effect on heart rate in cynomolgus monkey up to 100 mg/kg by telemetry; type: ADME, organism-based, Macaca fascicularis; design: dose 100 mg/kg; details: in vivo; in short: as §4
[30] = system: Cynomolgus monkey; experiment: Effect on electrocardiogram parameters in cynomolgus monkey assessed as changes in PR-interval up to 100 mg/kg by telemetry; type: ADME, organism-based, Macaca fascicularis; design: dose 100 mg/kg; details: in vivo; in short: as §4
[31] = system: Cynomolgus monkey; experiment: Effect on electrocardiogram parameters in cynomolgus monkey assessed as changes in QRS-complex up to 100 mg/kg by telemetry; type: ADME, organism-based, Macaca fascicularis; design: dose 100 mg/kg; details: in vivo; in short: as §4
[32] = system: Cynomolgus monkey; experiment: Effect on electrocardiogram parameters in cynomolgus monkey assessed as changes in QT-interval up to 100 mg/kg by telemetry; type: ADME, organism-based, Macaca fascicularis; design: dose 100 mg/kg; details: in vivo; in short: as §4
[33] = Cmax in cynomolgus monkey up to 100 mg/kg; type: ADME, organism-based, Macaca fascicularis; design: dose 100 mg/kg; details: in vivo; in short: as §4
[34] = Mean residence time in cynomolgus monkey up to 100 mg/kg; type: ADME, organism-based, Macaca fascicularis; design: dose 100 mg/kg; details: in vivo; in short: as §4
[35] = biological target: T1, Cholesteryl ester transfer protein (Homo sapiens, UniProt P11597); experiment: Inhibition of human recombinant CETP in presence of 88% human plasma by fluorescence transfer assay
T1 sequence (P11597 whole entry): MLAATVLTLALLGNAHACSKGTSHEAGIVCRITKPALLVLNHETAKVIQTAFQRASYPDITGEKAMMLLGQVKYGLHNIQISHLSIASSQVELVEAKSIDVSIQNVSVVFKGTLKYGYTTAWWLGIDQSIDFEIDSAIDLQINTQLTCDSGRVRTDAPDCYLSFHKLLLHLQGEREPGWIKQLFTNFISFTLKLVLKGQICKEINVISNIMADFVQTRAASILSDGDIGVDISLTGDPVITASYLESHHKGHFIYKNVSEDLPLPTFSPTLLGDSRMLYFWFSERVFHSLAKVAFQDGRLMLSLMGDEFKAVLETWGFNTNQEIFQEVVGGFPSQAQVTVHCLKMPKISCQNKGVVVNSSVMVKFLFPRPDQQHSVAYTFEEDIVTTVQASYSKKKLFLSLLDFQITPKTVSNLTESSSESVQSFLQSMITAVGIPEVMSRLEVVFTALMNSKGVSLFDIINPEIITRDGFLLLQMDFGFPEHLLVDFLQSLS
In short: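 Fluorescent neutral-lipid transfer from donor to acceptor particles by human recombinant CETP, with the test compound added in DMSO. Incubation 3 h at 37 °C. CE transfer is read as the fluorescence change at 485/535 nm. IC50 comes from a four-parameter logistic fit with variable slope. For this line the reaction contains 88% human plasma.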

[36] = AUC (0 to 24 hrs) in C57BL/6J mouse at 10 umol/kg, po; type: ADME, organism-based; design: time < 24 hr, dose 10 umol/kg, route oral; details: plasma
[37] = Clearance in C57BL/6J mouse at 1 umol/kg, iv; type: ADME, organism-based; details: in vivo
[38] = Mean residence time in C57BL/6J mouse at 1 umol/kg, iv; type: ADME, organism-based; details: in vivo
[39] = Volume of distribution at steady state in C57BL/6J mouse at 1 umol/kg, iv; type: ADME, organism-based; details: in vivo, read-out: Vdss
[40] = system: Mus musculus; experiment: Inhibition of plasma CETP activity in hemizygous human CETP transgenic mouse dosed for 5 or 14 consecutive days via oral gavage; type: functional, organism-based
[41] = system: Mus musculus; experiment: Increase in HDL-cholesterol in hemizygous human CETP transgenic mouse dosed for 5 consecutive days via oral gavage; type: functional, organism-based; in short: as §1
[42] = system: Mus musculus; experiment: Increase in HDL-cholesterol in hemizygous human CETP transgenic mouse dosed for 14 consecutive days via oral gavage; type: functional, organism-based; in short: as §1
[43] = system: Mus musculus; experiment: Reduction in LDL-cholesterol in hemizygous human CETP/human apoB100 transgenic mouse dosed for 14 consecutive days via oral gavage

Compound: CC(C)c1nc2c(c3c1[C@@H](c1ccc(C(F)(F)F)cc1)OC31CCOCC1)[C@@H](O)CC(C)(C)C2
- Activity [1]: 37.4%
- Activity [2]: 55.6%
- Activity [3]: 74.4%
- concentration [4]: 671 nM
- concentration [5]: 96 nM
- concentration [6]: 206 nM
- Activity [7]: 23.5%
- Activity [8]: 32.3%
- Activity [9]: 37.2%
- inhibition in vivo at 1 mg/kg [10]: 26.2%
- inhibition in vivo at 3 mg/kg [11]: 49%
- inhibition in vivo at 10 mg/kg [12]: 60%
- Drug uptake [13]: Active
- Drug uptake [14]: Active
- Drug uptake [15]: Active
- Drug uptake [16]: Active
- Drug uptake [17]: Active
- Drug uptake [18]: Active
- concentration at 21 days after cessation of treatment [19]: < 30 nM
- concentration at 21 days after cessation of treatment [20]: < 30 nM
- concentration at 21 days after cessation of treatment [21]: < 30 nM
- concentration at 21 days after cessation of treatment [22]: < 30 nM
- concentration at 21 days after cessation of treatment [23]: < 30 nM
- concentration at 21 days after cessation of treatment [24]: < 30 nM
- Activity [25]: Non-toxic
- Activity [26]: Non-toxic
- Activity [27]: Non-toxic
- Activity [28]: Non-toxic
- Activity [29]: Non-toxic
- Activity [30]: Non-toxic
- Activity [31]: Non-toxic
- Activity [32]: Non-toxic
- Cmax [33]: > 10000 nM
- MRT [34]: > 20 h
- pIC50 [35]: 6.82
- AUC(0-t) at 24 h [36]: 4.9 µM·h
- clearance [37]: 16 mL/min/kg
- MRT [38]: 6.1 h
- Vd [39]: 5.9 L/kg
- inhibition [40]: Dose-dependent effect
- Activity [41]: Dose-dependent effect
- Activity [42]: Dose-dependent effect
- Activity [43]: Dose-dependent effect
